The target in one test is Cathepsin K (Homo sapiens, UniProt P43235). In words: Inhibition of humanized rabbit cathepsin K. In a few lines: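 IC50 was measured against the humanized rabbit enzyme and is the mean of at least four independent titrations, reported with SEM.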
Another test addresses Cathepsin B (Homo sapiens, UniProt P07858). Kind of test: Inhibition of human cathepsin B.
The next test has as its target Procathepsin L (Homo sapiens, UniProt P07711). In words: Inhibition of human cathepsin L.
A further test deals with Cathepsin S (Homo sapiens, UniProt P25774). Kind of test: Inhibition of human cathepsin S.

The text below walks through data of ChEMBL document CHEMBL1140019, “Primary amides as selective inhibitors of cathepsin K” (Bioorg Med Chem Lett, 2007).

Chain of Procathepsin L (P07711 whole entry): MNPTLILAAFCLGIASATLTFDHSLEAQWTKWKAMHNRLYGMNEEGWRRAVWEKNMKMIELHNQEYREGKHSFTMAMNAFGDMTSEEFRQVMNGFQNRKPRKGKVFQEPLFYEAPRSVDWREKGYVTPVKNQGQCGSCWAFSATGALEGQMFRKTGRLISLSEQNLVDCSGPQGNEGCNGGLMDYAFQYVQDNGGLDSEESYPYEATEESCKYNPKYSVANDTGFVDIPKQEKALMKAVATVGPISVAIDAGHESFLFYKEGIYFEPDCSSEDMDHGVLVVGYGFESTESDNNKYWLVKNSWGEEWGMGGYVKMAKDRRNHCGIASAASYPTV
Chain of Cathepsin S (P25774 whole entry): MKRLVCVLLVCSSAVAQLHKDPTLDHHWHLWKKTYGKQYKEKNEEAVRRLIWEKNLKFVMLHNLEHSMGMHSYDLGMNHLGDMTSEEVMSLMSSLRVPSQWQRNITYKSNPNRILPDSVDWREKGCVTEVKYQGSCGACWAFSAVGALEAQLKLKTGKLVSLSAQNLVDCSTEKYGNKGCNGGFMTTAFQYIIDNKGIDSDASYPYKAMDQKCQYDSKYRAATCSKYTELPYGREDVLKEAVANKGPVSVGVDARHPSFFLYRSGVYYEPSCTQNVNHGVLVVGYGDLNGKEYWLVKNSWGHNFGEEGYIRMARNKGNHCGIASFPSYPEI

One may read the IC50 as the concentration at which inhibition is half-maximal. Higher therefore signals a need for much substance. For `CSCC[C@H](NC(=O)[C@H](CC(C)C)N[C@@H](c1ccc(-c2ccc(S(C)(=O)=O)cc2)cc1)C(F)(F)F)C(=O)NS(C)(=O)=O`, the IC50 against Cathepsin K is 238 nM.
On the same count and under the same terms, as for `CC(C)C[C@H](N[C@@H](c1ccc(-c2ccc(S(C)(=O)=O)cc2)cc1)C(F)(F)F)C(=O)N[C@@H](CCc1ccccc1)C(N)=O`, the figure is 273 nM; as for `CSCC[C@H](NC(=O)[C@H](CC(C)C)N[C@@H](c1ccc(-c2ccc(S(C)(=O)=O)cc2)cc1)C(F)(F)F)C(=O)NCc1ccccc1`, 87 nM; as for `CSCC[C@H](NC(=O)[C@H](CC(C)C)N[C@@H](c1ccc(-c2ccc(S(C)(=O)=O)cc2)cc1)C(F)(F)F)C(=O)NCC(F)(F)F`, 277 nM.
The compound `CC(C)C[C@H](N[C@@H](c1ccc(-c2ccc(S(C)(=O)=O)cc2)cc1)C(F)(F)F)C(=O)N[C@@H](C)C(N)=O` showed a half-inhibitory concentration (IC50) against Cathepsin K of 174 nM.
The same measure, in the same setting: the figure for `CSC[C@H](NC(=O)[C@H](CC(C)C)N[C@@H](c1ccc(-c2ccc(S(C)(=O)=O)cc2)cc1)C(F)(F)F)C(N)=O` is 66 nM; for `CC(C)C[C@H](N[C@@H](c1ccc(-c2ccc(S(C)(=O)=O)cc2)cc1)C(F)(F)F)C(=O)N[C@@H](CS(C)(=O)=O)C(N)=O` it is 109 nM; for `CC(C)C[C@H](N[C@@H](c1ccc(-c2ccc(S(C)(=O)=O)cc2)cc1)C(F)(F)F)C(=O)N[C@@H](CCS(C)(=O)=O)C(N)=O` it is 151 nM.
The same measure, in the same setting: as for `CC(C)C[C@H](N[C@@H](c1ccc(-c2ccc(S(C)(=O)=O)cc2)cc1)C(F)(F)F)C(=O)N[C@@H](C)C#N`, the figure is 0.9 nM.
The same measure, in the same setting: as for `CSCC[C@@H](C#N)NC(=O)[C@H](CC(C)C)N[C@@H](c1ccc(-c2ccc(S(C)(=O)=O)cc2)cc1)C(F)(F)F`, the figure is 0.2 nM.
With `CNC(=O)[C@H](CCSC)NC(=O)[C@H](CC(C)C)N[C@@H](c1ccc(-c2ccc(S(C)(=O)=O)cc2)cc1)C(F)(F)F`, at Cathepsin K, the IC50 was 67 nM.
Consider `CSCC[C@H](NC(=O)[C@H](CC(C)C)N[C@@H](c1ccc(-c2ccc(S(C)(=O)=O)cc2)cc1)C(F)(F)F)C(C)=O`, for which half-maximal inhibition on Cathepsin K (IC50) was put at 41 nM.
Same read-out and setting: as for `CSCC[C@H](NC(=O)[C@H](CC(C)C)N[C@@H](c1ccc(-c2ccc(S(C)(=O)=O)cc2)cc1)C(F)(F)F)C(=O)O`, the figure is 120 nM; as for `CC(C)C[C@H](N[C@@H](c1ccc(-c2ccc(S(C)(=O)=O)cc2)cc1)C(F)(F)F)C(=O)N[C@H](Cc1ccccc1)C(N)=O`, 6070 nM.
Turning to `CC(C)C[C@H](N[C@@H](c1ccc(-c2ccc(S(C)(=O)=O)cc2)cc1)C(F)(F)F)C(=O)N[C@@H](Cc1ccccc1)C(N)=O`, the IC50 is 10 nM against Cathepsin K, more than 100000 nM at Cathepsin B, 17000 nM at Procathepsin L and 66700 nM at Cathepsin S.
In turn, `CC(C)C[C@H](N[C@@H](c1ccc(-c2ccc(S(C)(=O)=O)cc2)cc1)C(F)(F)F)C(=O)N[C@H](C#N)Cc1ccccc1` yielded an IC50 against Cathepsin K of 0.6 nM.
Regarding `CC(C)C[C@H](N[C@@H](c1ccc(-c2ccc(S(C)(=O)=O)cc2)cc1)C(F)(F)F)C(=O)NCC(N)=O`, the IC50 at Cathepsin K is 238 nM; at Cathepsin B, more than 100000 nM; against Procathepsin L, 63100 nM; against Cathepsin S, 41100 nM.
On the same counts, the results for `CSCC[C@H](NC(=O)[C@H](CC(C)C)N[C@@H](c1ccc(-c2ccc(S(C)(=O)=O)cc2)cc1)C(F)(F)F)C(N)=O` are 13 nM, more than 100000 nM, 55700 nM and 76900 nM.
In the case of `CSCC[C@H](NC(=O)[C@H](CC(C)C)N[C@@H](c1ccc(-c2ccc(S(C)(=O)=O)cc2)cc1)C(F)(F)F)C(=O)N(C)C`, the IC50 at Cathepsin K is 1050 nM. This counts as single-digit micromolar.
On Cathepsin K, `COC(=O)[C@H](CCSC)NC(=O)[C@H](CC(C)C)N[C@@H](c1ccc(-c2ccc(S(C)(=O)=O)cc2)cc1)C(F)(F)F` came in with an IC50 of 27 nM.
Take `CC(C)C[C@H](N[C@@H](c1ccc(-c2ccc(S(C)(=O)=O)cc2)cc1)C(F)(F)F)C(=O)NCC#N`: the IC50 against Cathepsin K was 0.2 nM.
